Results taken from ChEMBL document CHEMBL4513216, “Probing the Open Global Health Chemical Diversity Library for Multistage-Active Starting Points for Next-Generation Antimalarials” (ACS Infect Dis, 2020).

Assay: Toxicity liver stage against HepG2, at 10uM
Assay type: cell-based
Design: test concentration 10 uM, cell line HepG2-A16-CD81EGFP
Conditions: human, HepG2-A16-CD81EGFP cells; read-out: INHIBITION
In short: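 Uninfected HepG2-A16-CD81EGFP cells, 3 × 10^3 per well, 1536-well, plated on prespotted compound at 10 μM final, parasite-free screening media added to match infected plates; puromycin 10 μM positive, DMSO 0.5% negative; run in parallel with 48 h PbLuc assay at 37 °C, 5% CO2; viability by CellTiter-Glo luminescence, normalized to controls.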

Row | SMILES | cytotoxicity at 10 µM
1 | COc1cccc(CNC(=O)CCC2=Nc3ccccc3S(=O)(=O)N2)c1 | 4.19%
2 | CCOC(=O)CNC(=O)NCc1cccn1Cc1ccccc1F | -2.24%
3 | COC1CN(C(=O)NC2CCCC2)CCC(=O)N(C)c2ccccc21 (stereo unspecified) | -9.35%
4 | Cc1ccc(C(=O)N2CC[C@@]3(O)CCCC[C@H]3C2)cc1 | -45.1%
5 | Cn1nnnc1SC1CCc2ccccc2NC1=O (stereo unspecified) | -3.22%
6 | O=C(Nc1ncc[nH]1)c1cc(-c2cccnc2)n[nH]1 | 5.69%
7 | Cc1ccsc1C(O)CNC(=O)Cc1ccc(F)cc1 (stereo unspecified) | 3.15%
8 | CCCS(=O)(=O)NCc1nc(C)cc(N2CCCC2)n1 | 8.09%
9 | Cc1nc(-c2cnn(C)c2)nc2c1CN(C(=O)c1ccc[nH]1)CC2 | 13%
10 | CCn1nnc2c1C(COCCN(C)C)CN(c1nncs1)C2 (stereo unspecified) | 1.52%
11 | Cc1ccc(N2CC[C@@H]3[C@@H](CO[C@H]3CNC(=O)c3ccco3)C2)nn1 | 9.43%
12 | Cc1noc([C@@]23CCO[C@@H]2CCN(C(=O)c2cc(C)c(C)s2)C3)n1 | 8.73%
13 | COCCN1C(=O)[C@]2(CC[C@@H]3CN(C(=O)NC(C)C)C[C@@H]32)N=C1C | -57.5%
14 | Cc1ccsc1C(=O)N1CCC2(CC(C(=O)N(C)C(C)C)=NO2)C1 (stereo unspecified) | -126%
15 | COCC(=O)N1CCCn2c(CN3CCCC3)nnc2C1 | -130%
16 | CCN1CC2(CC1=O)CN(C(=O)c1ccsc1)CCN(C(=O)N(C)C)C2 (stereo unspecified) | 3.01%
17 | CC/N=c1\nc(NCC)nc2n1C(O)(Nc1cc(Cl)ccc1Cl)CS2 (stereo unspecified) | 51.8%
18 | Cc1ccc2c(c1)C1(CC2)CCN(c2nncs2)CC1 | 9.43%
19 | COc1ccccc1C(=O)Nc1c(F)c(C(=O)NCCC(C)C)nn1C | -11.1%
20 | Cc1nn(C)c2c(NCc3ccc(F)cc3)nc(C3CC3)nc12 | 0.107%
21 | Cc1cc(C)n(C(=O)c2cn(C)nc2S(=O)(=O)N2CCSCC2)n1 | -2.64%
22 | Fc1ccc(Nc2ccc(C3CCN(Cc4ncc[nH]4)CC3)nc2)nc1 | -1.85%
23 | O=C(O)c1ccccc1-c1ccc(CNC(=O)C2CCOCC2)cc1 | 1.33%

Row | SMILES | cytotoxicity at 10 µM
24 | CCCN(CCn1c(=O)oc2ccccc21)CC1CC1 | 1.78%
25 | O=C(Nc1cc(Cl)ccc1N1CCCCC1)c1ccccn1 | -55%
26 | Cc1ccc(-n2cc(C)cn2)c(NC(=O)NC2(C)CCOC2)c1 (stereo unspecified) | -43.2%
27 | CCS(=O)(=O)CCCN1CCSCC1c1ccc(Cl)cc1 (stereo unspecified) | -5.05%
28 | N#CC1(C(=O)N2CCOC(c3ccc(Cl)cc3)C2)CCCC1 (stereo unspecified) | 1.36%
29 | COc1ccccc1CC(C)(C)C(=O)NCC(=O)Nc1cccnc1 | 9.21%
30 | CCn1cnnc1CNC(=O)NCC(C(C)C)N1CCOCC1 (stereo unspecified) | 13.5%
31 | CSCCC(NC(N)=O)C(=O)NCc1ccc(-n2cccn2)cc1 (stereo unspecified) | 18%
32 | CSCc1cc(F)ccc1CNC(=O)N1CCC(CO)CC1 | 1.82%
33 | O[C@H]1Cc2ccccc2[C@H]1Nc1ncccc1C(F)(F)F | 5.95%
34 | CC(C(N)=O)N(C)Cc1ccccc1C(F)(F)F (stereo unspecified) | -5.54%
35 | NC(=O)Nc1ccc(C(=O)NCCn2cccc2)cc1 | -1.23%
36 | CCC(CNC(=O)c1ccccc1Br)N1CCc2ccccc2C1 (stereo unspecified) | 16.6%
37 | CC(C)CCCC(C)NC(=O)c1ccc(OCC(N)=O)cc1 (stereo unspecified) | 10.2%
38 | CSc1ccc(CN(C)Cc2noc(C(C)(C)C)n2)cc1 | -8.58%
39 | Cc1ccccc1CN(C)C(=O)Cn1nc(-c2ccc(F)cc2)oc1=O | -19.3%
40 | CN(Cc1nnc(C2CC2)o1)C1CCN(CCc2cccs2)C1 (stereo unspecified) | -2.01%
41 | CCc1nc(CN2CCCC(N(C)CCc3cccs3)C2)no1 (stereo unspecified) | 15.5%
42 | Cc1cnn(CC(C)NCc2nc(-c3ccccn3)no2)c1 (stereo unspecified) | 0.234%
43 | c1cc(NCc2cscn2)cc(OCCN2CCCCC2)c1 | -20.7%
44 | Cn1cc(NC(=O)c2cccc(Cl)c2)c(=O)n(C)c1=O | -1.86%
45 | CCOc1ncccc1NC(=O)Nc1c(C)nn(C(C)C)c1C | 17.8%
46 | CCN(c1ccccc1)S(=O)(=O)c1cc(C(=O)O)cc2c1CCC2 | 9.69%

Row | SMILES | cytotoxicity at 10 µM
47 | CCN(CC1CCOC1)C(=O)c1cc(Cl)c2c(c1)OCO2 (stereo unspecified) | 8.88%
48 | CN(Cc1ccncc1)C(=O)NCc1cn(-c2ccccc2)nn1 | -55.7%
49 | O=C(NCc1ccccc1OCC1CC1)C1CCOC1 (stereo unspecified) | 4.94%
50 | Cc1ccsc1CNC(=O)c1ccc(N2CCOC2=O)cc1 | 22.2%
51 | Cc1nc(C(=O)N2CC(C)Sc3ccccc32)cs1 (stereo unspecified) | -3.71%
52 | NS(=O)(=O)CCNC(=O)c1nnn(-c2ccccc2)c1C1CC1 | -12.2%
53 | CCc1nc(CCNC(=O)C2CCOC2)sc1C (stereo unspecified) | -20.4%
54 | CC(C)(C)c1nc(CN2CCC(c3nc4cc(Cl)ccc4o3)CC2)no1 | 3.9%
55 | Cc1ccc(CN2CCC3(CC(C(=O)NC4CCC4)=NO3)C2)o1 (stereo unspecified) | -97.5%
56 | Cc1ccoc1C(=O)N1C[C@@H](OCC2CCOCC2)[C@H]2OCCC[C@H]21 | 4.11%
57 | Cn1cccc1C(=O)N1CCCC2(CCCN2Cc2cccnc2)C1 (stereo unspecified) | 2.88%
58 | Cn1c(CN2CCC(OCc3cccnc3)CC2)cc2ccccc21 | -2.65%
59 | CCc1ncc(CN2CCOC(Cc3cccc(F)c3)C2)cn1 (stereo unspecified) | 0.0753%
60 | Cc1nn(C)c(C)c1NC(=O)c1cccc(CN2CC[C@H](O)C2)c1 | 1.08%
61 | CCN1CCCC(C)(C(=O)NCc2nncn2CCc2ccccc2)C1 (stereo unspecified) | -10.2%
62 | CCC1CN(C(=O)c2csc3nc(-c4ccc(Cl)cc4)cn23)CCN1 (stereo unspecified) | 1.6%
63 | CC(C)(O)CCc1cccc(C(=O)NCc2nccs2)c1 | -50.7%
64 | O=c1c2cccc(Cl)c2ncn1C1CCNC1 (stereo unspecified) | -41.2%
65 | CN(C)c1nc2c(c(N(C)C)n1)CCN(C(=O)CN1CCC(O)CC1)C2 | 5.31%
66 | CN(C)CCNc1ccc(-c2nc(COc3ccccc3)no2)cn1 | 10.2%
67 | Cc1cc(CN(C)Cc2csc(-c3cccs3)n2)n[nH]1 | -4.14%
68 | Cc1nc(-c2cn(CCN)nn2)n(-c2ccc3c(c2)CCC3)n1 | 2.86%
69 | CSCCC1c2nc[nH]c2CCN1Cc1cncn1C (stereo unspecified) | 13.3%

Row | SMILES | cytotoxicity at 10 µM
70 | CC[C@@]1(O)CCN(Cc2cc(C3CCCCC3)no2)C[C@H]1O | -4.18%
71 | CC1CCCN(c2ccc(C(N)=O)cc2NC(=O)CC2=CCNCC2)C1 (stereo unspecified) | -46.3%
72 | CCn1c(CC2CCN(C(=O)C3CCOC3)CC2)nn(C)c1=O (stereo unspecified) | -18%
73 | CCN1CCN(Cc2nc(CCc3ccccc3)n[nH]2)CC1 | -10.7%
74 | Cc1noc(-c2ccnc(Oc3ccccc3CN3CCCCC3)c2)n1 | -1.76%
75 | CC(CN1CCC(c2ccccc2)CC1)n1cnc2ccccc21 (stereo unspecified) | 15.5%
76 | CCc1[nH]c2c(CNc3cnccn3)cc(F)cc2c1C | -2.61%
77 | O=c1c2ccc(C(F)(F)F)cc2ncn1CCCN1CCCCC1CO (stereo unspecified) | -5.98%
78 | Cc1nonc1C1CCCN1Cc1ccc(C(=O)Nc2nccs2)cc1 (stereo unspecified) | 76.7%
79 | Cn1c(-c2cc3n(n2)CCCN(CC(=O)O)C3)nc2ccccc21 | 2.68%
80 | Cc1ccc(CN2CCN(c3cncc(N(C)C)n3)CC2=O)cc1C | -2.53%
81 | O=C1N(CCC2CCCCC2)CCCC1(O)CNCCc1ccccc1 (stereo unspecified) | -8.92%
82 | CN1CCCC2(CC1)CCN(C(=O)CCc1ccccc1O)CC2 | -32.1%
83 | Cc1csc2nc3n(c(=O)c12)CCN(C(=O)c1ccncc1)CC3 | -2.65%
84 | COCCCN1CCC(C(=O)c2cc(F)ccc2F)CC1 | -10.9%
85 | O=C(N1CCCCC1)N1CCN(CC(O)c2ccccc2)CC1 (stereo unspecified) | -7.45%
86 | Cc1ccoc1C(=O)NC1CCN(Cc2cccc3ccccc23)CC1 | 0.561%
87 | CCn1cnnc1CNC(=O)c1cc(Cl)ccc1F | -7.75%
88 | Cc1ccc(NC2CCN(C(=O)COCC3CC3)CC2)nn1 | 0.132%
89 | Cc1nc(C)n(CC2CCCN(Cc3noc(C)n3)C2)n1 (stereo unspecified) | -1.87%
90 | CCc1ncncc1C(=O)N1CCCN(Cc2ccc(C)cc2)CC1 | -0.611%
91 | O=C(c1cc(C2CC2)on1)N1CCCC(n2cncn2)C1 (stereo unspecified) | -14%
92 | NC(=O)C1CCCN(C(=O)c2cnc3c(cnn3C3CCCC3)c2)C1 (stereo unspecified) | -5.54%

Row | SMILES | cytotoxicity at 10 µM
93 | NC(=O)CC1CCN(C(=O)NCc2ccccc2-n2cccn2)CC1 | 2.19%
94 | COC(=O)c1cccn1C1CCN(Cc2ccccc2)CC1 | -12%
95 | Clc1ccc(C2(CNC3=NCCN3)CC2)cc1 | 7.38%
96 | Cc1nc2c(c(NC3CC3)n1)CCN(C(=O)CCO)CC2 | -68.3%
97 | COCC1CN(CC2CC2)Cc2nn(CC3CC3)cc21 (stereo unspecified) | -71.4%
98 | CCS(=O)(=O)N1CCCC2(COCCN(c3ccccn3)C2)C1 (stereo unspecified) | -1.02%
99 | COc1ncccc1CN1C[C@H]2CCN(c3ncccn3)C[C@H]2C1 | 2.66%
100 | COc1ncccc1CN1CCC2(CC1)CC(OCC1CC1)CO2 (stereo unspecified) | 4.33%
101 | N#Cc1ccc(CN2CC3(CCCCN3c3cccnc3)CC2=O)cc1 (stereo unspecified) | 0.995%
102 | N#Cc1cccc(CN2CC3(CCCCN3c3cccnc3)CC2=O)c1 (stereo unspecified) | -7.27%
103 | O=C(C1CC=CC1)N1C[C@H]2CN(Cc3ccncc3)C(=O)[C@H]2C1 | -86.6%
104 | CS(=O)(=O)N1CCOCC2(CCN(Cc3ccc[nH]3)CC2)C1 | -7.02%
105 | c1cncc(-c2ccc3c(c2)CCC32CCN(Cc3nccs3)CC2)c1 | 36%
106 | c1ccc(CN2Cc3nccn3CC(Cn3cccn3)C2)nc1 (stereo unspecified) | -105%
107 | Cn1cc(N2CC3(COCCN(Cc4nccs4)C3)OCC2=O)cn1 (stereo unspecified) | -79.9%
108 | Fc1ccc(CN2CC[C@H]3O[C@@H](COCC4CCOCC4)CC[C@H]32)cc1 | 7.64%
109 | COc1ccc(CN2CCc3ncnc(OC(C)C)c3CC2)cc1 | -1.99%
110 | Cc1nc(CN2C(=O)C[C@H]3[C@H]2CCN3CC2CCOC2)cs1 (stereo partly specified) | -151%
111 | O=C(NCCc1ccccc1)N1C[C@@H]2C[C@H](C(=O)N3CCCC3)[C@H](C1)O2 | 6.95%
